ChEMBL document CHEMBL4052826, “Design and Synthesis of Novel Reactive Oxygen Species Inducers for the Treatment of Pancreatic Ductal Adenocarcinoma” (J Med Chem, 2018)
Activity calls are given as the source filed them.

How the values were obtained:
[1] = test system: PANC-1; test: Induction of reactive oxygen species generation in human PANC1 cells assessed as upregulation of HO-1 expression at 2 uM after 4 to 24 hrs by Western blot analysis; assay type: functional, cell-based
Method in brief: (§1)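 Immunoblotting. Cells (4×10^5) in 60 mm dishes were treated, lysed 30 min at 4°C and quantified by BCA. 40 μg protein was run on SDS-PAGE and transferred to PVDF. Primary antibodies (1:1000) incubated overnight at 4°C, then Dylight 800 secondary, with fluorescent scanning. Bands were normalized to GAPDH or actin loading controls. Mean ± SD, three independent experiments, Student's t-test.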

[2] = test system: PANC-1; test: Induction of unfolded protein response in human PANC1 cells assessed as upregulation of CHOP expression at 2 uM by Western blot analysis; assay type: functional, cell-based; details: TDE = time-dependent effect
Method in brief: (§2)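 Cells (4×10^5) seeded in 60 mm dishes, cultured in RPMI1640 with 10% FBS, 5% CO2, 37°C, then compound-treated. Lysed 30 min at 4°C, BCA-quantified, 40 μg protein resolved by SDS-PAGE, transferred to PVDF, probed overnight at 4°C with primary antibodies (1:1000; GAPDH or actin loading control), then Dylight 800 secondary; fluorescence scanned. Bands normalized to loading control; mean ± SD, three independent experiments.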

[3] = test system: MIA PaCa-2; test: Cytotoxicity against human MIAPaCa2 cells assessed as decrease in cell proliferation after 72 hrs in presence of NAC by MTT assay; assay type: functional, cell-based
Method in brief: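 MIA PaCa-2 cells were treated for 72 h with compound in the presence of 5 mM NAC. Viability was read by MTT (final 300 μg/mL, 3 h, A570). Mean ± SD of three independent experiments.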

[4] = test system: MIA PaCa-2; test: Antitumor activity against human MIAPaCa2 cells xenografted in NOD/SCID mouse assessed as tumor volume at 5 mg/kg, ip administered 5 times a week for 48 days (reference value: 1503 +/- 189 mm'3); assay type: functional
Method in brief: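 MIA PaCa-2 subcutaneous xenografts in NOD/SCID mice, randomized at 75 mm3. Test agent was given at 5 mg/kg five times a week. Gemcitabine was given at 15 mg/kg either once weekly for 48 days or twice weekly for 15 days. Groups were n=3–4. Tumor volume was measured by caliper, given as mean ± SEM, and compared by unpaired t test.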

[5] = test system: MIA PaCa-2; test: Downregulation of COX-3 expression in human MIAPaCa2 cells at 2 uM after 4 to 24 hrs by Western blot method; assay type: functional, cell-based; method in brief: as §1
[6] = test system: Mus musculus; test: Induction of reactive oxygen species generation in tumor of NOD/SCID mouse xenografted with MIAPaCa2 cells assessed as upregulation of NQO1 expression at 5 mg/kg, ip administered 5 times a week until day 44 by Western blot method; assay type: functional, organism-based
[7] = test system: Mus musculus; test: Toxicity in NOD/SCID mouse xenografted with human MIAPaCa2 cells assessed as microscopic changes in pancreas at 5 mg/kg, ip administered 5 times a week until day 44 by hematoxylin and eosin staining-based inverted microscopic method; assay type: organism-based; details: in vivo
Method in brief: (§3)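 Necropsy after the 44-day ip course in MIA PaCa-2 xenograft-bearing NOD/SCID mice: heart, kidney, liver, lung, spleen and pancreas fixed in 10% neutral buffered formalin, paraffin-embedded, sectioned and stained with hematoxylin and eosin. Sections examined by inverted microscope at 20X, compared with vehicle-treated animals.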

[8] = test system: MIA PaCa-2; test: Induction of reactive oxygen species generation in human MIAPaCa2 cells assessed as upregulation of NQO1 expression at 2 uM after 4 to 24 hrs by Western blot analysis; assay type: functional, cell-based; method in brief: as §1
[9] = Selectivity index, ratio of IC50 for HPDEC to IC50 for human MIAPaCa2 cells
Method in brief: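 The measurement is MTT cytotoxicity (72 h) in HPV16-E6E7-immortalized HPDE cells and in MIA PaCa-2 cells, both grown in RPMI1640 with 10% FBS. Cells were seeded at 3000–8000/well and attached overnight, then treated with serial dilutions (30 nM–10 μM for most lines). MTT (300 μg/mL final) was added for 3 h at 37°C, formazan was dissolved in DMSO and A570 was read. IC50s are mean ± SD of three experiments; the index is their ratio.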

[10] = test system: Mus musculus; test: Toxicity in NOD/SCID mouse xenografted with human MIAPaCa2 cells assessed as body weight loss at 5 mg/kg, ip administered 5 times a week until day 44 followed by dose escalation up to 20 mg/kg until day 67; assay type: organism-based; details: in vivo
Method in brief: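 After a 44-day course (ip, five days on/two off, in 5% DMSO/60% propylene glycol/35% saline), two mice per group stayed on study and dose was gradually raised from 5 to 20 mg/kg until day 67 in MIA PaCa-2 flank xenografts in NOD/SCID mice. Body weight monitored; mean ± SEM.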

[11] = test system: Mus musculus; test: Toxicity in NOD/SCID mouse xenografted with human MIAPaCa2 cells assessed as microscopic changes in liver at 5 mg/kg, ip administered 5 times a week until day 44 by hematoxylin and eosin staining-based inverted microscopic method; assay type: organism-based; details: in vivo; method in brief: as §3
[12] = test system: MIA PaCa-2; test: Induction of apoptosis signaling in human MIAPaCa2 cells at 5 times IC50 after 4 hrs by IPA analysis; assay type: functional, cell-based
[13] = test system: BXPC-3; test: Induction of reactive oxygen species generation in human BxPC3 cells assessed as upregulation of HO-1 expression at 2 uM after 4 to 24 hrs by Western blot analysis; assay type: functional, cell-based; method in brief: as §1
[14] = test system: Mus musculus; test: Toxicity in NOD/SCID mouse xenografted with human MIAPaCa2 cells assessed as microscopic changes in kidney at 5 mg/kg, ip administered 5 times a week until day 44 by hematoxylin and eosin staining-based inverted microscopic method; assay type: organism-based; details: in vivo; method in brief: as §3
[15] = test system: BXPC-3; test: Induction of unfolded protein response in human BxPC3 cells assessed as upregulation of GRP78 expression at 2 uM by Western blot analysis; assay type: functional, cell-based; details: TDE = time-dependent effect; method in brief: as §1
[16] = test system: PANC-1; test: Induction of unfolded protein response in human PANC1 cells assessed as upregulation of GRP78 expression at 2 uM by Western blot analysis; assay type: functional, cell-based; details: TDE = time-dependent effect; method in brief: as §2
[17] = test system: MIA PaCa-2; test: Induction of reactive oxygen species generation in human MIAPaCa2 cells assessed as upregulation of HMOX1 gene expression after 4 hrs by Bru-seq analysis; assay type: functional, cell-based
[18] = test system: MIA PaCa-2; test: Cytotoxicity against gemcitabine-resistant human MIAPaCa2 cells assessed as decrease in cell proliferation after 72 hrs by MTT assay; assay type: functional, cell-based
Method in brief: (§4)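 MTT assay. Cells (3000–8000/well) attached overnight in RPMI1640 with 10% FBS; the GR line was kept with 200 nM gemcitabine. Serial dilutions (30 nM–10 μM for most lines) were applied for 72 h. MTT was added at a final 300 μg/mL for 3 h at 37°C, formazan was dissolved in DMSO and A570 read. Inhibition = (1 − OD treated/OD control) × 100. IC50 given as mean ± SD, three independent experiments.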

[19] = test system: BXPC-3; test: Cytotoxicity against human BxPC3 cells assessed as decrease in cell proliferation after 72 hrs by MTT assay; assay type: functional, cell-based; details: BXPC-3, 72 h; method in brief: as §4
[20] = test system: MIA PaCa-2; test: Induction of unfolded protein response in human MIAPaCa2 cells assessed as upregulation of CHOP expression at 2 uM by Western blot analysis; assay type: functional, cell-based; details: TDE = time-dependent effect; method in brief: as §1
[21] = test system: MIA PaCa-2; test: Induction of reactive oxygen species generation in human MIAPaCa2 cells assessed as upregulation of NQO1 gene expression after 4 hrs by Bru-seq analysis; assay type: functional, cell-based

O=C1C(Nc2ccc(-c3ccccc3)cc2)=CC(=O)c2ncncc21
3: Ratio IC50 [9]
Non-Toxic: Activity [7] | Activity [10] | Activity [11] | Activity [14]
inactive: Activity [1] | Activity [3] | Activity [8]
500 nM: IC50 [19]
1000 nM: IC50 ([18]; MIA PaCa-2, 72 h)
active: Activity [2] Tde | Activity [5] | Activity [6] | Activity [12] | Activity [13] | Activity [15] Tde | Activity [16] Tde | Activity [17] Dose-dependent effect | Activity [18] Dose-dependent effect | Activity [20] Tde | Activity [21] Dose-dependent effect
248 mm3: Activity [4]
